Test results taken from ChEMBL document CHEMBL3112475, “Synthesis of novel ring-A fused hybrids of oleanolic acid with capabilities to arrest cell cycle and induce apoptosis in breast cancer cells” (Eur J Med Chem, 2014).
pIC50: −log10 of the molar value. Calls of active or inactive are those of the source. No cut-off for these calls is given here.

Columns and labels:
[1] = test system: MDA-MB-231; experiment: Cytotoxicity against human MDA-MB-231 cells after 48 hrs by MTT assay; assay type: functional, cell-based; settings: MDA-MB-231, 48 h
Method in brief: (§1)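 1 × 10⁴ cells, counted by trypan blue exclusion, were incubated in 96-well plates with a concentration series for 48 h at 37 °C in DMEM with 10% FBS. MTT reagent (5 mg/ml) was added and absorbance read at 570 nm. IC50 was taken from a plot of % viability versus control against concentration. Compounds were first screened at 100 µM, and only those giving ≥50% cytotoxicity went to dose-response.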

[2] = test system: HT-29; experiment: Cytotoxicity against human HT-29 cells after 48 hrs by MTT assay; assay type: functional, cell-based; settings: HT-29, 48 h; method in brief: as §1
[3] = test system: PC-3; experiment: Cytotoxicity against human PC3 cells after 48 hrs by MTT assay; assay type: functional, cell-based; settings: PC-3, 48 h; method in brief: as §1
[4] = test system: HeLa; experiment: Cytotoxicity against human HeLa cells after 48 hrs by MTT assay; assay type: functional, cell-based; method in brief: as §1
[5] = test system: MCF7; experiment: Cytotoxicity against human MCF7 cells after 48 hrs by MTT assay; assay type: functional, cell-based; settings: MCF7, 48 h; method in brief: as §1
[6] = test system: MDA-MB-453; experiment: Cytotoxicity against human MDA-MB-453 cells after 48 hrs by MTT assay; assay type: functional, cell-based; settings: MDA-MB-453, 48 h; method in brief: as §1
[7] = Cytotoxicity against human ME180 cells after 48 hrs by MTT assay; assay type: functional, cell-based; settings: ME-180, 48 h; method in brief: as §1
[8] = test system: MCF7; experiment: Induction of morphological change in human MCF7 cells assessed as chromatin condensation with destructive fragmentation of nucleus at 10 uM after 48 hrs by acridine orange and ethidium bromide staining based fluorescence microscopic analysis; assay type: functional, cell-based
Method in brief: (§2)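 MCF-7 cells were plated at 1 × 10⁶ cells/ml and treated with compound for 48 h. After acridine orange/ethidium bromide dual staining, cells were viewed 30 min later by fluorescence microscopy through a blue filter. Green homogeneous nuclei were scored as intact, condensed or fragmented chromatin as apoptotic, and orange-red nuclei as late apoptotic/necrotic. At least 200 cells were counted in random fields, and each test was done three times.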

[9] = test system: MCF7; experiment: Induction of morphological change in human MCF7 cells assessed as cell shrinkage at 10 uM after 48 hrs by acridine orange and ethidium bromide staining based fluorescence microscopic analysis; assay type: functional; method in brief: as §2
[10] = test system: MCF7; experiment: Cell cycle arrest in human MCF7 cells assessed as accumulation at S phase at 5 uM after 48 hrs by propidium iodide staining (reference value: 10.2%); assay type: functional
[11] = test system: MCF7; experiment: Cell cycle arrest in human MCF7 cells assessed as accumulation at G2/M phase at 5 uM after 48 hrs by propidium iodide staining (reference value: 14.9%); assay type: functional
[12] = test system: MCF7; experiment: Cell cycle arrest in human MCF7 cells assessed as accumulation at G0/G1 phase at 10 uM after 48 hrs by propidium iodide staining (reference value: 69.2%); assay type: functional
[13] = test system: MCF7; experiment: Induction of morphological change in human MCF7 cells assessed as membrane blebbing at 10 uM after 48 hrs by acridine orange and ethidium bromide staining based fluorescence microscopic analysis; assay type: functional, cell-based; method in brief: as §2
[14] = test system: MCF7; experiment: Ratio of etoposide IC50 to compound IC50 for human MCF7 cells; assay type: functional
[15] = test system: MCF7; experiment: Cell cycle arrest in human MCF7 cells assessed as accumulation at G0/G1 phase at 5 uM after 48 hrs by propidium iodide staining (reference value: 69.2%); assay type: functional
[16] = test system: MCF7; experiment: Induction of apoptosis in human MCF7 cells assessed as increase of late apoptotic/necrotic cells at 10 uM after 48 hrs by acridine orange and ethidium bromide staining based fluorescence microscopic analysis; assay type: functional, cell-based; method in brief: as §2
[17] = test system: MCF7; experiment: Cell cycle arrest in human MCF7 cells assessed as accumulation at S phase at 10 uM after 48 hrs by propidium iodide staining (reference value: 10.2%); assay type: functional
[18] = test system: MCF7; experiment: Cell cycle arrest in human MCF7 cells assessed as accumulation at G2/M phase at 10 uM after 48 hrs by propidium iodide staining (reference value: 14.9%); assay type: functional
[19] = test system: MCF7; experiment: Induction of apoptosis in human MCF7 cells assessed as increase of early apoptotic cells at 5 uM after 48 hrs by acridine orange and ethidium bromide staining based fluorescence microscopic analysis; assay type: functional, cell-based; method in brief: as §2

Compound | pIC50 [1] | pIC50 [2] | pIC50 [3] | pIC50 [4] | pIC50 [5] | pIC50 [6] | pIC50 [7] | Activity [8] | Activity [9] | Activity [10] [%] | Activity [11] [%] | Activity [12] [%] | Activity [13] | Ratio IC50 [14] | Activity [15] [%] | Activity [16] | Activity [17] [%] | Activity [18] [%] | Activity [19]
COC(=O)[C@]12CCC(C)(C)C[C@H]1C1=CC[C@@H]3[C@@]4(C)Cc5c(-c6ccccc6)nc(=O)[nH]c5C(C)(C)[C@@H]4CC[C@@]3(C)[C@]1(C)CC2 | < 4.00 | < 4.00 | 4.06 | < 4.00 | 4.10 | 4.01 | < 4.00 | – | – | – | – | – | – | – | – | – | – | – | –
CC1(C)CC[C@]2(C(=O)O)CC[C@]3(C)C(=CC[C@@H]4[C@@]5(C)CC[C@H](O)C(C)(C)[C@@H]5CC[C@]43C)[C@@H]2C1 [OLEANOLIC_ACID] | < 4.00 | < 4.00 | < 4.00 | < 4.00 | < 4.00 | < 4.00 | < 4.00 | – | – | – | – | – | – | – | – | – | – | – | –
COC(=O)[C@]12CCC(C)(C)C[C@H]1C1=CC[C@@H]3[C@@]4(C)Cc5c(nn(-c6ccccc6)c5-c5ccccc5)C(C)(C)[C@@H]4CC[C@@]3(C)[C@]1(C)CC2 | < 4.00 | < 4.00 | < 4.00 | < 4.00 | < 4.00 | < 4.00 | < 4.00 | – | – | – | – | – | – | – | – | – | – | – | –
COc1cccc2c1C(=O)c1c(O)c3c(c(O)c1C2=O)C[C@@](O)(C(=O)CO)C[C@@H]3O[C@H]1C[C@H](N)[C@H](O)[C@H](C)O1 [DOXORUBICIN] | – | – | 6.72 | 6.44 | – | 5.70 | 6.41 | – | – | – | – | – | – | – | – | – | – | – | –
COc1cc([C@@H]2c3cc4c(cc3[C@@H](O[C@@H]3O[C@@H]5CO[C@@H](C)O[C@H]5[C@H](O)[C@H]3O)[C@H]3COC(=O)[C@H]23)OCO4)cc(OC)c1O [ETOPOSIDE] | 4.62 | 4.67 | 4.84 | 5.33 | 4.62 | – | 5.05 | – | – | – | – | – | – | – | – | – | – | – | –
COC(=O)[C@]12CCC(C)(C)C[C@H]1C1=CC[C@@H]3[C@@]4(C)CCC(=O)C(C)(C)[C@@H]4CC[C@@]3(C)[C@]1(C)CC2 | < 4.00 | < 4.00 | < 4.00 | < 4.00 | 4.10 | < 4.00 | < 4.00 | – | – | – | – | – | – | – | – | – | – | – | –
COC(=O)[C@]12CCC(C)(C)C[C@H]1C1=CC[C@@H]3[C@@]4(C)Cc5c(-c6ccccc6)nc(=S)[nH]c5C(C)(C)[C@@H]4CC[C@@]3(C)[C@]1(C)CC2 | 4.12 | 4.16 | < 4.00 | 4.12 | 4.51 | 4.39 | < 4.00 | – | – | – | – | – | – | – | – | – | – | – | –
COC(=O)[C@]12CCC(C)(C)C[C@H]1C1=CC[C@@H]3[C@@]4(C)C/C(=C\c5ccccc5)C(=O)C(C)(C)[C@@H]4CC[C@@]3(C)[C@]1(C)CC2 | < 4.00 | < 4.00 | < 4.00 | < 4.00 | 4.14 | < 4.00 | < 4.00 | – | – | – | – | – | – | – | – | – | – | – | –
COC(=O)[C@]12CCC(C)(C)C[C@H]1C1=CC[C@@H]3[C@@]4(C)C[C@@H]5C(=NN[C@H]5c5ccccc5)C(C)(C)[C@@H]4CC[C@@]3(C)[C@]1(C)CC2 | < 4.00 | < 4.00 | < 4.00 | < 4.00 | 4.02 | < 4.00 | < 4.00 | – | – | – | – | – | – | – | – | – | – | – | –
COC(=O)[C@]12CCC(C)(C)C[C@H]1C1=CC[C@@H]3[C@@]4(C)Cc5c(-c6ccccc6)nc(N)nc5C(C)(C)[C@@H]4CC[C@@]3(C)[C@]1(C)CC2 | 4.79 | 4.51 | 4.12 | 4.35 | 4.97 | 4.90 | 4.78 | Active | Active | 13 | 17.8 | 59.4 | Active | 2 | 62.4 | Active | 19.8 | 14.2 | Active
COC(=O)[C@]12CCC(C)(C)C[C@H]1C1=CC[C@@H]3[C@@]4(C)Cc5c(noc5-c5ccccc5)C(C)(C)[C@@H]4CC[C@@]3(C)[C@]1(C)CC2 | < 4.00 | < 4.00 | < 4.00 | < 4.00 | 4.05 | < 4.00 | < 4.00 | – | – | – | – | – | – | – | – | – | – | – | –
